PMC5094435 (Saudi Pharmaceutical Journal : SPJ, 2015)
Values after ≈ are worked out from the molar mass of the structure shown.

Legend:
[1] = test system: Staphylococcus aureus (MTCC 96); experiment: Antibacterial activity; assay type: cell-based; details: MTCC96, read-out: MIC, S. aureus
Outline: (§1)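 Screened by a standard method against S. aureus MTCC 96, B. subtilis MTCC 121, E. coli MTCC 1652 and P. aeruginosa MTCC 741. Ciprofloxacin was the reference antibiotic. Only compounds active at 100 μg/mL went on to MIC determination.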

[2] = test system: Escherichia coli (MTCC 1652); experiment: Antibacterial activity; assay type: cell-based; details: for MIC, E. coli: E. coli (MTCC 1652); for MIC: Escherichia coli, MTCC1652, read-out: MIC, E. coli
Outline: as §1

[3] = test system: Pseudomonas aeruginosa (MTCC 741); experiment: Antibacterial activity; assay type: cell-based; details: for MIC, P. aeruginosa: P. aeruginosa (MTCC 741); for MIC: Pseudomonas aeruginosa, MTCC741, read-out: MIC, P. aeruginosa
Outline: as §1

[4] = test system: Bacillus subtilis (MTCC 121); experiment: Antibacterial activity; assay type: cell-based; details: MTCC121, read-out: MIC, B. subtilis
Outline: as §1

Aspergillus niger = experiment: Antifungal activity; assay type: cell-based; details: read-out: MIC, A. niger
Outline: (§2)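 Run by the poison food technique against Aspergillus niger and Aspergillus flavus. Fluconazole was the reference drug.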

Aspergillus flavus = experiment: Antifungal activity; assay type: cell-based; details: read-out: MIC, A. flavus
Outline: as §2

[5] = test system: carrageenan induced edema; experiment: Anti-inflammatory activity, carrageenan induced rat paw edema; assay type: in vivo, Wistar rats; details: inhibition of edema, rats
Outline: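 Used the Winter et al. paw oedema method in Wistar rats of either sex (160–200 g), housed six per cage and acclimatised 48 h. Percent inhibition of oedema was calculated at 1, 2, 3 and 4 h. Diclofenac served as the standard drug.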

Structure (SMILES) | MIC [1] | MIC, E. coli [2] | MIC [2] | MIC, P. aeruginosa [3] | MIC [3] | MIC [4] | MIC (Aspergillus niger) | MIC (Aspergillus flavus) | % Inhibition ± SEM After 1 h [5] | % Inhibition ± SEM After 2 h [5] | % Inhibition ± SEM After 3 h [5] | % Inhibition ± SEM After 4 h [5]
O=C1OC(c2ccc3ccccc3c2)=CC1=Cc1cc2ccccc2nc1Cl [Compound 5a, 3-[(2-Chloroquinolin-3-yl)methylene]-5-(naphthalene-2-yl)furan-2(3H)-one] | 50 mg/L (≈ 130 µM) | did not show any inhibition | > 100 mg/L | did not show any inhibition | > 100 mg/L | 50 mg/L (≈ 130 µM) | 50 mg/L (≈ 130 µM) | > 100 mg/L | 67 ± 0.14^∗∗ % | 62 ± 0.11^∗∗ % | 46 ± 0.26% | 57 ± 0.27^∗∗ %
Cc1ccc2nc(Cl)c(C=C3C=C(c4ccc5ccccc5c4)OC3=O)cc2c1 [Compound 5c, 3-[(2-Chloro-6-methylquinolin-3-yl)methylene]-5-(naphthalene-2-yl)furan-2(3H)-one] | 25 mg/L (≈ 62.8 µM) | did not show any inhibition | > 100 mg/L | did not show any inhibition | > 100 mg/L | 50 mg/L (≈ 126 µM) | 50 mg/L (≈ 126 µM) | > 100 mg/L | 69 ± 0.12^∗∗ % | 66 ± 0.25^∗∗ % | 47 ± 0.17% | 59 ± 0.12^∗∗ %
O=C1OC(c2ccc(-c3ccccc3)cc2)=CC1=Cc1cc2ccccc2nc1Cl [Compound 5e, 3-[(2-Chloroquinolin-3-yl)methylene]-5-(biphenyl-4-yl)furan-2(3H)-one] | 25 mg/L (≈ 61 µM) |  | > 100 mg/L |  | > 100 mg/L | 50 mg/L (≈ 122 µM) | 25 mg/L (≈ 61 µM) | 50 mg/L (≈ 122 µM) | 63 ± 0.09^∗ % | 60 ± 0.22^∗∗ % | 53 ± 0.18% | 59 ± 0.12^∗∗ %
O=C1OC(c2ccc(-c3ccccc3)cc2)=CC1=Cc1cc2cc(Cl)ccc2nc1Cl [Compound 5f, 3-[(2,6-Dichloroquinolin-3-yl)methylene]-5-(biphenyl-4-yl)furan-2(3H)-one] | 12.5 mg/L (≈ 28.1 µM) |  | 50 mg/L (≈ 113 µM) |  | > 100 mg/L | 25 mg/L (≈ 56.3 µM) | 25 mg/L (≈ 56.3 µM) | 25 mg/L (≈ 56.3 µM) | 63 ± 0.13^∗∗ % | 58 ± 0.21^∗∗ % | 53 ± 0.17% | 58 ± 0.12^∗∗ %
Cc1ccc2nc(Cl)c(C=C3C=C(c4ccc(-c5ccccc5)cc4)OC3=O)cc2c1 [Compound 5g, 3-[(2-Chloro-6-methylquinolin-3-yl)methylene]-5-(biphenyl-4-yl)furan-2(3H)-one] | 25 mg/L (≈ 59 µM) | did not show any inhibition | > 100 mg/L | did not show any inhibition | > 100 mg/L | 50 mg/L (≈ 118 µM) | 50 mg/L (≈ 118 µM) | 50 mg/L (≈ 118 µM) | 67 ± 0.12^∗∗ % | 62 ± 0.11^∗∗ % | 46 ± 0.33% | 56 ± 0.06^∗∗ %
O=C1NC(c2ccc3ccccc3c2)=CC1=Cc1cc2ccccc2nc1Cl [Compound 6a, 3-[(2-Chloroquinolin-3-yl)methylene]-5-(naphthalene-2-yl)-1H-pyrrol-2(3H)-one] | 25 mg/L (≈ 65.3 µM) |  | > 100 mg/L |  | 50 mg/L (≈ 131 µM) | 25 mg/L (≈ 65.3 µM) | 25 mg/L (≈ 65.3 µM) | 25 mg/L (≈ 65.3 µM) | 64 ± 0.06^∗ % | 53 ± 0.18^∗∗ % | 49 ± 0.10% | 36 ± 0.32%
Cc1ccc2nc(Cl)c(C=C3C=C(c4ccc5ccccc5c4)NC3=O)cc2c1 [Compound 6c, 3-[(2-Chloro-6-methylquinolin-3-yl)methylene]-5-(naphthalene-2-yl)-1H-pyrrol-2(3H)-one] | 12.5 mg/L (≈ 31.5 µM) |  | > 100 mg/L |  | 50 mg/L (≈ 126 µM) | 12.5 mg/L (≈ 31.5 µM) | 25 mg/L (≈ 63 µM) | 12.5 mg/L (≈ 31.5 µM) | 32 ± 0.02% | 55 ± 0.22^∗∗ % | 47 ± 0.24% | 42 ± 0.20%
O=C1NC(c2ccc3ccccc3c2)=CC1=Cc1cc2cc([N+](=O)[O-])ccc2nc1Cl [Compound 6d, 3-[(2-Chloro-6-nitroquinolin-3-yl)methylene]-5-(naphthalene-2-yl)-1H-pyrrol-2(3H)-one] | 6.25 mg/L (≈ 14.6 µM) |  | 12.5 mg/L (≈ 29.2 µM) |  | 12.5 mg/L (≈ 29.2 µM) | 6.25 mg/L (≈ 14.6 µM) | 6.25 mg/L (≈ 14.6 µM) | 12.5 mg/L (≈ 29.2 µM) | 58 ± 0.25^∗ % | 60 ± 0.22^∗∗ % | 29 ± 0.16% | 48 ± 0.15^∗ %
O=C1NC(c2ccc(-c3ccccc3)cc2)=CC1=Cc1cc2ccccc2nc1Cl [Compound 6e, 3-[(2-Chloroquinolin-3-yl)methylene]-5-(biphenyl-4-yl)-1H-pyrrol-2(3H)-one] | 12.5 mg/L (≈ 30.6 µM) |  | > 100 mg/L |  | 50 mg/L (≈ 122 µM) | 50 mg/L (≈ 122 µM) | 50 mg/L (≈ 122 µM) | 25 mg/L (≈ 61.1 µM) | 38 ± 0.21% | 48 ± 0.21^∗∗ % | 44 ± 0.33% | 35 ± 0.32%
O=C1NC(c2ccc(-c3ccccc3)cc2)=CC1=Cc1cc2cc(Cl)ccc2nc1Cl [Compound 6f, 3-[(2,6-Dichloroquinolin-3-yl)methylene]-5-(biphenyl-4-yl)-1H-pyrrol-2(3H)-one] | 6.25 mg/L (≈ 14.1 µM) |  | 50 mg/L (≈ 113 µM) |  | 25 mg/L (≈ 56.4 µM) | 6.25 mg/L (≈ 14.1 µM) | 6.25 mg/L (≈ 14.1 µM) | 12.5 mg/L (≈ 28.2 µM) | 48 ± 0.13% | 63 ± 0.27^∗∗ % | 25 ± 0.34% | 42 ± 0.20%
Cc1ccc2nc(Cl)c(C=C3C=C(c4ccc(-c5ccccc5)cc4)NC3=O)cc2c1 [Compound 6g, 3-[(2-Chloro-6-methylquinolin-3-yl)methylene]-5-(biphenyl-4-yl)-1H-pyrrol-2(3H)-one] | 25 mg/L (≈ 59.1 µM) |  | 50 mg/L (≈ 118 µM) |  | 50 mg/L (≈ 118 µM) | 12.5 mg/L (≈ 29.6 µM) | 25 mg/L (≈ 59.1 µM) | 12.5 mg/L (≈ 29.6 µM) | 52 ± 0.08^∗ % | 48 ± 0.24^∗∗ % | 25 ± 0.17% | 36 ± 0.19%
O=C1NC(c2ccc(-c3ccccc3)cc2)=CC1=Cc1cc2cc([N+](=O)[O-])ccc2nc1Cl [Compound 6h, 3-[(2-Chloro-6-nitroquinolin-3-yl)methylene]-5-(biphenyl-4-yl)-1H-pyrrol-2(3H)-one] | 6.25 mg/L (≈ 13.8 µM) |  | 25 mg/L (≈ 55.1 µM) |  | 25 mg/L (≈ 55.1 µM) | 12.5 mg/L (≈ 27.5 µM) | 25 mg/L (≈ 55.1 µM) | 25 mg/L (≈ 55.1 µM) | 58 ± 0.19^∗ % | 58 ± 0.05^∗∗ % | 50 ± 0.18% | 48 ± 0.15^∗ %
O=C1C(=Cc2cc3ccccc3nc2Cl)C=C(c2ccc3ccccc3c2)N1Cc1ccccc1 [Compound 7a, 1-Benzyl-3-[(2-chloroquinolin-3-yl)methylene]-5-(naphthalene-2-yl)-1H-pyrrol-2(3H)-one] | 50 mg/L (≈ 106 µM) |  | 25 mg/L (≈ 52.9 µM) |  | > 100 mg/L | > 100 mg/L | 50 mg/L (≈ 106 µM) | > 100 mg/L | 52 ± 0.13^∗ % | 62 ± 0.27^∗∗ % | 28 ± 0.34% | 57 ± 0.13^∗∗ %
Cc1ccc2nc(Cl)c(C=C3C=C(c4ccc5ccccc5c4)N(Cc4ccccc4)C3=O)cc2c1 [Compound 7c, 1-Benzyl-3-[(2-chloro-6-methylquinolin-3-yl)methylene]-5-(naphthalene-2-yl)-1H-pyrrol-2(3H)-one] | 25 mg/L (≈ 51.3 µM) |  | 50 mg/L (≈ 103 µM) |  | > 100 mg/L | 50 mg/L (≈ 103 µM) | 50 mg/L (≈ 103 µM) | 25 mg/L (≈ 51.3 µM) | 78 ± 0.12^∗∗ % | 71 ± 0.28^∗∗ % | 57 ± 0.25^∗ % | 61 ± 0.21^∗∗ %
O=C1C(=Cc2cc3ccccc3nc2Cl)C=C(c2ccc(-c3ccccc3)cc2)N1Cc1ccccc1 [Compound 7e, 1-Benzyl-3-[(2-chloroquinolin-3-yl)methylene]-5-(biphenyl-4-yl)-1H-pyrrol-2(3H)-one] | 50 mg/L (≈ 100 µM) | did not show any inhibition | > 100 mg/L | did not show any inhibition | > 100 mg/L | > 100 mg/L | 50 mg/L (≈ 100 µM) | > 100 mg/L | 78 ± 0.12^∗∗ % | 51 ± 0.11^∗∗ % | 44 ± 0.08% | 41 ± 0.08%
O=C(O)c1cn(C2CC2)c2cc(N3CCNCC3)c(F)cc2c1=O [Standard-1, Ciprofloxacin, reference compound] | 6.25 mg/L (≈ 18.9 µM) |  | 6.25 mg/L (≈ 18.9 µM) |  | 6.25 mg/L (≈ 18.9 µM) |  |  |  |  |  |  | 
OC(Cn1cncn1)(Cn1cncn1)c1ccc(F)cc1F [Standard-2, Fluconazole, reference compound] |  |  |  |  |  | 6.25 mg/L (≈ 20.4 µM) | 6.25 mg/L (≈ 20.4 µM) | 6.25 mg/L (≈ 20.4 µM) |  |  |  | 
